Assay results: ChEMBL document CHEMBL1137710, “Synthesis and in vitro antitumor activity of new quinoxaline derivatives” (2009)

Experiments:
Format in all cases: functional
NCI-H460 [1] = assay: Anticancer activity against human NCI-H460 cells assessed as cell growth at 100 uM after 48 hrs by sulforhodamine B assay; details: NCI-H460, 48 h, read-out: Activity
MCF7 [2] = assay: Anticancer activity against human MCF7 cells assessed as cell growth at 100 uM after 48 hrs by sulforhodamine B assay; details: MCF7, 48 h, read-out: Activity
SF-268 [3] = assay: Anticancer activity against human SF268 cells assessed as cell growth at 100 uM after 48 hrs by sulforhodamine B assay; details: SF-268, 48 h, read-out: Activity
[4] = Growth inhibition of human […] cells after 48 hrs by sulforhodamine B assay
How it was run: (§1)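 NCI 60-human-tumor-cell-line panel, with compounds tested over a 5-log dose range. Values are taken from dose-response curves as log10 molar concentrations: GI50 is 50% net growth inhibition, TGI is total growth inhibition, and LC50 is 50% net cell death.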

A549 = assay: Growth inhibition of human A549 cells after 48 hrs by sulforhodamine B assay; details: A549, 48 h; how it was run: as §1
NCI-H23 = assay: Growth inhibition of human NCI-H23 cells after 48 hrs by sulforhodamine B assay; details: NCI-H23, 48 h; how it was run: as §1
NCI-H460 [5] = assay: Growth inhibition of human NCI-H460 cells after 48 hrs by sulforhodamine B assay; details: NCI-H460, 48 h; how it was run: as §1
COLO 205 = assay: Growth inhibition of human COLO205 cells after 48 hrs by sulforhodamine B assay; details: COLO 205, 48 h; how it was run: as §1
HCT-116 = assay: Growth inhibition of human HCT116 cells after 48 hrs by sulforhodamine B assay; details: HCT-116, 48 h; how it was run: as §1
SW-620 = assay: Growth inhibition of human SW620 cells after 48 hrs by sulforhodamine B assay; details: SW-620, 48 h
How it was run: (§2)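 Run in the NCI 60-human-tumour-cell-line panel, tested over a 5-log dose range. Dose–response curves gave three values per cell line, each as a log10 molar concentration: GI50 (50% inhibition of net cell growth), TGI (total inhibition of net growth) and LC50 (50% net cell death). The mean graph midpoint is the arithmetic mean over all lines, with insensitive lines entered at the highest concentration tested.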

SF-268 [6] = assay: Growth inhibition of human SF268 cells after 48 hrs by sulforhodamine B assay; details: SF-268, 48 h; how it was run: as §1
SF-295 = assay: Growth inhibition of human SF295 cells after 48 hrs by sulforhodamine B assay; details: SF-295, 48 h; how it was run: as §1
SNB-19 = assay: Growth inhibition of human SNB19 cells after 48 hrs by sulforhodamine B assay; details: SNB-19, 48 h; how it was run: as §2
U-251 = assay: Growth inhibition of human U251 cells after 48 hrs by sulforhodamine B assay; details: U-251, 48 h; how it was run: as §2
M14 = assay: Growth inhibition of human M14 cells after 48 hrs by sulforhodamine B assay; details: M14, 48 h; how it was run: as §1
SK-MEL-28 = assay: Growth inhibition of human SK-MEL-28 cells after 48 hrs by sulforhodamine B assay; details: SK-MEL-28, 48 h; how it was run: as §1
SK-MEL-5 = assay: Growth inhibition of human SK-MEL-5 cells after 48 hrs by sulforhodamine B assay; details: SK-MEL-5, 48 h; how it was run: as §1
UACC-257 = assay: Growth inhibition of human UACC257 cells after 48 hrs by sulforhodamine B assay; details: UACC-257, 48 h; how it was run: as §2
UACC-62 = assay: Growth inhibition of human UACC62 cells after 48 hrs by sulforhodamine B assay; details: UACC-62, 48 h; how it was run: as §2
IGROV-1 = assay: Growth inhibition of human IGROV1 cells after 48 hrs by sulforhodamine B assay; details: IGROV-1, 48 h; how it was run: as §1
OVCAR-8 = assay: Growth inhibition of human OVCAR8 cells after 48 hrs by sulforhodamine B assay; details: OVCAR-8, 48 h; how it was run: as §1
SK-OV-3 = assay: Growth inhibition of human SKOV3 cells after 48 hrs by sulforhodamine B assay; details: SK-OV-3, 48 h; how it was run: as §1
RXF 393 = assay: Growth inhibition of human RXF393 cells after 48 hrs by sulforhodamine B assay; details: RXF 393, 48 h; how it was run: as §1
TK-10 = assay: Growth inhibition of human TK10 cells after 48 hrs by sulforhodamine B assay; details: TK-10, 48 h; how it was run: as §2
PC-3 = assay: Growth inhibition of human PC3 cells after 48 hrs by sulforhodamine B assay; details: PC-3, 48 h; how it was run: as §1
DU-145 = assay: Growth inhibition of human DU145 cells after 48 hrs by sulforhodamine B assay; details: DU-145, 48 h; how it was run: as §1
MDA-MB-231 = assay: Growth inhibition of human MDA-MB-231 cells after 48 hrs by sulforhodamine B assay; details: MDA-MB-231, 48 h; how it was run: as §1
MDA-MB-435 = assay: Growth inhibition of human MDA-MB-435 cells after 48 hrs by sulforhodamine B assay; details: MDA-MB-435, 48 h; how it was run: as §1
MCF7 [7] = assay: Growth inhibition of human MCF7 cells after 48 hrs by sulforhodamine B assay; details: MCF7, 48 h; how it was run: as §1
[8] = read-out: pLC50 (the source's name) (converted)

Work on `COc1cc(CNc2nc3cc(N)cc(N)c3nc2-c2ccccc2)cc(OC)c1OC` yielded a growth at 100 µM (NCI-H460 [1]) of 7%, a growth at 100 µM (MCF7 [2]) of 0% and a growth at 100 µM (SF-268 [3]) of 15%. It also gave a GI50 [4] of 692 nM, an LC50 [4] of over 50.1 µM and a TGI ([4]; read-out: pTGI (converted)) of 3.02 µM. The GI50 (A549) was 4.27 µM, the LC50 (A549) was over 50.1 µM and the TGI (A549; read-out: pTGI (converted)) was 33.1 µM. It also gave a GI50 (NCI-H23) of 8.71 µM, an LC50 (50% net cell kill concentration) (NCI-H23) of 33.9 µM and a TGI (NCI-H23; read-out: pTGI (converted)) of 17 µM. For the same compound, the GI50 (NCI-H460 [5]) was 1510 nM, the LC50 (50% net cell kill) (NCI-H460 [5]) was over 50.1 µM and the TGI (NCI-H460 [5]; read-out: pTGI (converted)) was over 50.1 µM. The GI50 (COLO 205) was 3.8 µM, the LC50 (50% net cell kill) (COLO 205) was over 50.1 µM and the TGI (COLO 205; read-out: pTGI (converted)) was over 50.1 µM. For the same compound, the GI50 (HCT-116) was 9.77 µM, the LC50 (concentration causing 50% net cell death) (HCT-116) was 37.2 µM and the TGI (HCT-116; read-out: pTGI (converted)) was 19.1 µM. For the same compound, the GI50 (SW-620) was 1550 nM, the CC50 (SW-620; [8]) was over 50.1 µM and the TGI (SW-620; read-out: pTGI (converted)) was 4.47 µM. The GI50 (SF-268 [6]) was 2950 nM, the LC50 (SF-268 [6]) was 49 µM and the TGI (SF-268 [6]; read-out: pTGI (converted)) was 14.1 µM. For the same compound, the GI50 (SF-295) was 1660 nM, the LC50 (50% net cell kill) (SF-295) was 37.2 µM and the TGI (SF-295; read-out: pTGI (converted)) was 5.62 µM. For the same compound, the GI50 (SNB-19) was 7.24 µM, the LC50 (SNB-19) was over 50.1 µM and the TGI (SNB-19; read-out: pTGI (converted)) was 20.9 µM. For the same compound, the GI50 (U-251) was 1740 nM, the LC50 (50% net cell kill) (U-251) was 30.2 µM and the TGI (U-251; read-out: pTGI (converted)) was 6.31 µM. It also gave a GI50 (M14) of 9.55 µM, a CC50 (M14; [8]) of 34.7 µM and a TGI (M14; read-out: pTGI (converted)) of 18.2 µM. For the same compound, the GI50 (SK-MEL-28) was 8.51 µM, the CC50 (SK-MEL-28; [8]) was 36.3 µM and the TGI (SK-MEL-28; read-out: pTGI (converted)) was 17.8 µM. For the same compound, the GI50 (SK-MEL-5) was 724 nM, the CC50 (SK-MEL-5; [8]) was 29.5 µM and the TGI (SK-MEL-5; read-out: pTGI (converted)) was 7.76 µM. The GI50 (UACC-257) was 3.47 µM, the CC50 (UACC-257; [8]) was 27.5 µM and the TGI (UACC-257; read-out: pTGI (converted)) was 10.7 µM. For the same compound, the GI50 (UACC-62) was 8.13 µM, the CC50 (UACC-62; [8]) was 29.5 µM and the TGI (UACC-62; read-out: pTGI (converted)) was 15.5 µM. For the same compound, the GI50 (IGROV-1) was 9.12 µM, the CC50 (IGROV-1; [8]) was over 50.1 µM and the TGI (IGROV-1; read-out: pTGI (converted)) was over 50.1 µM. For the same compound, the GI50 (OVCAR-8) was 6.92 µM, the CC50 (OVCAR-8; [8]) was 31.6 µM and the TGI (OVCAR-8; read-out: pTGI (converted)) was 14.8 µM. The GI50 (SK-OV-3) was 5.37 µM, the CC50 (SK-OV-3; [8]) was 36.3 µM and the TGI (SK-OV-3; read-out: pTGI (converted)) was 13.8 µM. The GI50 (RXF 393) was 7.41 µM, the CC50 (RXF 393; [8]) was over 50.1 µM and the TGI (RXF 393; read-out: pTGI (converted)) was 20 µM. It also gave a GI50 (TK-10) of 6.31 µM, a CC50 (TK-10; [8]) of over 50.1 µM and a TGI (TK-10; read-out: pTGI (converted)) of 17.8 µM. The GI50 (PC-3) was 2190 nM, the CC50 (PC-3; [8]) was over 50.1 µM and the TGI (PC-3; read-out: pTGI (converted)) was over 50.1 µM. It also gave a GI50 (DU-145) of 5.25 µM, a CC50 (DU-145; [8]) of over 50.1 µM and a TGI (DU-145; read-out: pTGI (converted)) of 20 µM. The GI50 (MDA-MB-231) was 7.24 µM, the CC50 (MDA-MB-231; [8]) was 31.6 µM and the TGI (MDA-MB-231; read-out: pTGI (converted)) was 15.1 µM. The GI50 (MDA-MB-435) was 229 nM, the CC50 (MDA-MB-435; [8]) was 2880 nM and the TGI (MDA-MB-435; read-out: pTGI (converted)) was 912 nM. It also gave a GI50 (MCF7 [7]) of 1550 nM, a CC50 (MCF7 [7]; [8]) of over 50.1 µM and a TGI (MCF7 [7]; read-out: pTGI (converted)) of over 50.1 µM.
